Measured values taken from ChEMBL document CHEMBL4732226, “Discovery of a potent G-protein-coupled receptor 119 agonist for the treatment of type 2 diabetes” (Bioorg Med Chem, 2021).
Activity calls are given as the source filed them. No cut-off for these calls is given here.

What was measured:
Mus musculus [1] = assay: Antidiabetic activity in glucose-stimulated db/db mouse assessed as increase in glucose dependent insulin secretion at 50 mg/kg, po after 10 to 30 mins; assay type: functional, organism-based; conditions: time 10-30 min
Mus musculus [2] = assay: Antidiabetic activity in glucose-stimulated db/db mouse assessed as increase in GLP-1 level secretion at 50 mg/kg, po after 10 mins; assay type: functional
In short: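 Male db/db mice received a single oral dose of 50 mg/kg, followed by a glucose load. Plasma active GLP-1 measured in pg/ml at 10 min after glucose.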

[3] = Tmax in Beagle dog at 10 mg/kg, po up to 24 hrs; assay type: ADME, organism-based, Canis lupus familiaris; conditions: in vivo
In short: (§1)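 Single oral dose at 10 mg/kg given to male Wistar rats and to Beagle dogs; bioavailability also determined in both species.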

[4] = Cmax in Beagle dog at 10 mg/kg, po up to 24 hrs; assay type: ADME, organism-based, Canis lupus familiaris; design: route oral, dose 10 mg/kg, time <=24; conditions: in vivo; in short: as §1
[5] = Half life in Beagle dog at 10 mg/kg, po up to 24 hrs; assay type: ADME, organism-based, Canis lupus familiaris; conditions: in vivo; in short: as §1
[6] = Elimination rate constant in Beagle dog at 10 mg/kg, po up to 24 hrs; assay type: ADME, organism-based, Canis lupus familiaris; conditions: in vivo; in short: as §1
[7] = AUC(0 to infinity) in Wistar rat at 10 mg/kg, po up to 24 hrs; assay type: ADME, organism-based; design: route oral, dose 10 mg/kg, time <=24; conditions: in vivo; in short: as §1
[8] = Toxicity in male Wistar rat assessed as ratio of heart to body weight at 400 mg/kg, po after 28 days (reference value: 0.333 +/- 0.036); assay type: organism-based; conditions: in vivo, 672 h, time 28 day
[9] = Toxicity in female Wistar rat assessed as ratio of heart to body weight at 200 mg/kg, po after 28 days (reference value: 0.38 +/- 0.037); assay type: organism-based; conditions: in vivo, 672 h, time 28 day
[10] = Toxicity in male Wistar rat assessed as ratio of liver to body weight at 100 mg/kg, po after 28 days (reference value: 3.142 +/- 0.231); assay type: organism-based; conditions: in vivo, 672 h, time 28 day
[11] = Toxicity in male Wistar rat assessed as ratio of liver to body weight at 200 mg/kg, po after 28 days (reference value: 3.142 +/- 0.231); assay type: organism-based; conditions: in vivo, 672 h, time 28 day
[12] = Toxicity in male Wistar rat assessed as ratio of liver to body weight at 400 mg/kg, po after 28 days (reference value: 3.142 +/- 0.231); assay type: organism-based; conditions: in vivo, 672 h, time 28 day
[13] = Toxicity in female Wistar rat assessed as ratio of liver to body weight at 200 mg/kg, po after 28 days (reference value: 3.219 +/- 0.221); assay type: organism-based; conditions: in vivo, 672 h, time 28 day
[14] = Toxicity in female Wistar rat assessed as ratio of kidney to body weight at 100 mg/kg, po after 28 days (reference value: 0.801 +/- 0.071); assay type: organism-based; conditions: in vivo, 672 h, time 28 day
[15] = Toxicity in female Wistar rat assessed as ratio of spleen to body weight at 200 mg/kg, po after 28 days (reference value: 0.244 +/- 0.032); assay type: organism-based; conditions: in vivo, 672 h, time 28 day
[16] = Toxicity in female Wistar rat assessed as ratio of adrenals to body weight at 400 mg/kg, po after 28 days (reference value: 0.045 +/- 0.007); assay type: organism-based; conditions: in vivo, 672 h, time 28 day
[17] = Toxicity in male Wistar rat assessed as ratio of testes to body weight at 400 mg/kg, po after 28 days (reference value: 1.248 +/- 0.073); assay type: organism-based; conditions: in vivo, 672 h, time 28 day
[18] = Toxicity in female Wistar rat assessed as ratio of ovaries to body weight at 200 mg/kg, po after 28 days (reference value: 0.091 +/- 0.009); assay type: organism-based; conditions: in vivo, 672 h, time 28 day
[19] = Toxicity in female Wistar rat assessed as ratio of ovaries to body weight at 400 mg/kg, po after 28 days (reference value: 0.091 +/- 0.009); assay type: organism-based; conditions: in vivo, 672 h, time 28 day
[20] = Toxicity in female Wistar rat assessed as ratio of uterus to body weight at 200 mg/kg, po after 28 days (reference value: 0.335 +/- 0.108); assay type: organism-based; conditions: in vivo, 672 h, time 28 day
[21] = Toxicity in male Wistar rat assessed as ratio of thymus to body weight at 200 mg/kg, po after 28 days (reference value: 0.148 +/- 0.023); assay type: organism-based; conditions: in vivo, 672 h, time 28 day
[22] = Toxicity in female Wistar rat assessed as ratio of thymus to body weight at 100 mg/kg, po after 28 days (reference value: 0.260 +/- 0.025); assay type: organism-based; conditions: in vivo, 672 h, time 28 day
[23] = Toxicity in female Wistar rat assessed as globulin level at 400 mg/kg, po after 28 days (reference value: 2.44 +/- 0.18 g/dl); assay type: organism-based; conditions: in vivo, 672 h, time 28 day
[24] = Toxicity in male Wistar rat assessed as glucose level at 400 mg/kg, po after 28 days (reference value: 89.02 +/- 13.41 mg/dl); assay type: organism-based; conditions: in vivo, 672 h, time 28 day
[25] = Toxicity in female Wistar rat assessed as glucose level at 400 mg/kg, po after 28 days (reference value: 78.4 +/- 8.36 mg/dl); assay type: organism-based; conditions: in vivo, 672 h, time 28 day
[26] = Toxicity in female Wistar rat assessed as ALP level at 200 mg/kg, po after 28 days (reference value: 100.14 +/- 21.98 U/L); assay type: organism-based; conditions: in vivo, 672 h, time 28 day
[27] = Toxicity in female Wistar rat assessed as ALP level at 400 mg/kg, po after 28 days (reference value: 100.14 +/- 21.98 U/L); assay type: organism-based; conditions: in vivo, 672 h, time 28 day
[28] = Toxicity in male Wistar rat assessed as AST level at 200 mg/kg, po after 28 days (reference value: 119.4 +/- 9.3 U/L); assay type: organism-based; conditions: in vivo, 672 h, time 28 day
[29] = Toxicity in female Wistar rat assessed as ALT level at 100 mg/kg, po after 28 days (reference value: 21.28 +/- 2.31 U/L); assay type: organism-based; conditions: in vivo, 672 h, time 28 day
[30] = Toxicity in male Wistar rat assessed as albumin level at 100 mg/kg, po after 28 days (reference value: 3.56 +/- 0.08 g.dl); assay type: organism-based; conditions: in vivo, 672 h, time 28 day
[31] = Toxicity in male Wistar rat assessed as albumin level at 200 mg/kg, po after 28 days (reference value: 3.56 +/- 0.08 g.dl); assay type: organism-based; conditions: in vivo, 672 h, time 28 day
[32] = Toxicity in female Wistar rat assessed as albumin level at 100 mg/kg, po after 28 days (reference value: 3.57 +/- 0.14 g.dl); assay type: organism-based; conditions: in vivo, 672 h, time 28 day
[33] = Toxicity in male Wistar rat assessed as urea level at 400 mg/kg, po after 28 days (reference value: 58.14 +/- 9.13 mg/dl); assay type: organism-based; conditions: in vivo, 672 h, time 28 day
[34] = Toxicity in female Wistar rat assessed as urea level at 100 mg/kg, po after 28 days (reference value: 48.09 +/- 5.3 mg/dl); assay type: organism-based; conditions: in vivo, 672 h, time 28 day
[35] = Toxicity in female Wistar rat assessed as urea level at 400 mg/kg, po after 28 days (reference value: 48.09 +/- 5.3 mg/dl); assay type: organism-based; conditions: in vivo, 672 h, time 28 day
[36] = Toxicity in female Wistar rat assessed as change in survival at 100 to 400 mg/kg, po after 28 days; assay type: organism-based; conditions: in vivo, 672 h, dose 100-400 mg/kg, time 28 day
In short: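 Repeated-dose oral toxicity by gavage in Wistar rats, 10 males and 10 females per group, given 100, 200 or 400 mg/kg once daily for 28 days. Endpoints were clinical signs, mortality, neurobehaviour, food intake, ophthalmic examination and body weight. Animals were sacrificed on day 29 for blood biochemistry, organ-to-body weight ratios and histopathology.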

In the case of `Cc1c(Oc2cccc(/C=C3\SC(=O)NC3=O)c2)ncnc1OC1CCN(C(=O)OC(C)(C)C)CC1`, the Activity (Mus musculus [1]) is reported as “Active”, the “fold change (FC)” value (Mus musculus [2]) is reported as 2.6 and the Tmax [3] is reported as 3 h. The Cmax [4] was 1050 ng/mL, the half-life [5] was 19.3 h and the k el at 24 h [6] was 1.11e-05 s⁻¹. It also gave an AUC(0-inf) [7] of 1900 ng·h/mL, a Ratio [8] of 0.338 and a Ratio [9] of 0.394. For the same compound, the Ratio [10] was 3.237, the Ratio [11] was 3.304 and the Ratio [12] was 3.22. For the same compound, the Ratio [13] was 3.285, the Ratio [14] was 0.875 and the Ratio [15] was 0.242. The Ratio [16] was 0.042, the Ratio [17] was 1.23 and the Ratio [18] was 0.089. For the same compound, the Ratio [19] was 0.081, the Ratio [20] was 0.33 and the Ratio [21] was 0.175. For the same compound, the Ratio [22] was 0.241, the Activity [23] was 2.42 g/dL and the Activity [24] was 82.17 mg/dL. The Activity [25] was 76.54 mg/dL, the Activity [26] was 91.73 U/L and the Activity [27] was 100.97 U/L. The Activity [28] was 116.98 U/L, the Activity [29] was 22.37 U/L and the Activity [30] was 3.47 g/dL. It also gave an Activity [31] of 3.61 g/dL, an Activity [32] of 3.59 g/dL and an Activity [33] of 51.15 mg/dL. The Activity [34] was 47.84 mg/dL, the Activity [35] was 43.2 mg/dL and the Activity [36] was “Non-Toxic”.
